pIC50: −log10 of the molar value. Like-named read-outs stand apart in the source and are kept apart here.
How the values were obtained:
STAT2 = STAT2 (Homo sapiens, UniProt P52630); test: Western blot, cytokine-induced STAT2 phosphorylation; assay type: cell-based; conditions: MM.1S, IFN-α stimulated, 2 hours pre-treatment
Outline: (§1)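 MM.1S cells were serum-starved for 24 h, then pre-treated for 2 h with test compound (2.5–10 μM), a reference STAT3 inhibitor (2.5–20 μM) or DMSO. IFN-α (25ng/ml) was added for 30 min in the presence or absence of test compound. Western blots of RIPA lysates were probed for p-STAT1 (Tyr701) or p-STAT2 (Tyr690).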

[1] = 5 mg/kg daily intraperitoneal, vs vehicle-treated mice
PDGFR-a = PDGFR-a (Homo sapiens, UniProt P16234); conditions: read-out: IC50 kinase activity, PDGFR-a; 10 concentrations, 100 μM highest
PKC-d = PKC-d (Homo sapiens, UniProt Q05655); conditions: read-out: IC50 kinase activity, PKC-d; 10 concentrations, 100 μM highest
ARH-77 MM cells [2] = test: Annexin-V/PI flow cytometry apoptosis; assay type: cell-based, human; conditions: 24 hours
Outline: (§2)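 Cells were treated with test compound or DMSO for 24 h, harvested, washed in cold PBS and resuspended in 1× binding buffer at 1 × 10^6 cells/ml. Annexin V-FITC and PI were added for 15 min at RT in the dark. Analysis was by flow cytometry within 1 h. Results come from at least 3 independent experiments, compared with DMSO by Mann-Whitney test.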

STAT3 [3] = biological target: T1, STAT3 (Homo sapiens, UniProt P40763); test: Western blot, IL-6 and IFN-α induced STAT3 phosphorylation; assay type: cell-based; conditions: MM.1S, 2 hours pre-treatment, 30 minutes stimulation
U266 MM cells [4] = test: Annexin-V/PI flow cytometry apoptosis; assay type: cell-based, human; conditions: 24 hours
Outline: as §2

U266 cells = test: Synergy of LLL12 and lenalidomide, combinational index; assay type: cell-based, human; conditions: LLL12 combined with lenalidomide, U266, all combinations; CI < 1 = synergism
STAT6 = STAT6 (Homo sapiens, UniProt P42226); test: Western blot, IL-4 induced STAT6 phosphorylation; assay type: cell-based; conditions: IM-9 human MM cells
Outline: (§3)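 IM-9 cells were serum-starved for 24 h, then left untreated or pre-treated for 2 h with test compound (2.5–10 μM), a reference STAT3 inhibitor (2.5–20 μM) or DMSO. IL-4 (25ng/ml) was added, and cells were harvested 30 min later. Blots of RIPA lysates were probed for p-STAT4 (Tyr693) or p-STAT6 (Tyr641).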

AKT2 = AKT2 (Homo sapiens, UniProt P31751); conditions: read-out: IC50 kinase activity, AKT2; 10 concentrations, 100 μM highest
[5] = system: twenty one purified human protein kinases
CSK = CSK (Homo sapiens, UniProt P41240); conditions: read-out: IC50 kinase activity, CSK; 10 concentrations, 100 μM highest
PAK2 = PAK2 (Homo sapiens, UniProt Q13177); conditions: read-out: IC50 kinase activity, PAK2; 10 concentrations, 100 μM highest
BRK = BRK (Homo sapiens, UniProt Q13882); conditions: read-out: IC50 kinase activity, BRK; 10 concentrations, 100 μM highest
ARH-77 MM tumor cells = test: Mouse xenograft model; assay type: in vivo, NOD/SCID mice; conditions: 5 mg/kg daily intraperitoneal, vs DMSO
BMX = BMX (Homo sapiens, UniProt P51813); conditions: read-out: IC50 kinase activity, BMX; 10 concentrations, 100 μM highest
STAT3 [6] = biological target: T1, STAT3; test: Western blot, constitutive STAT3 phosphorylation; assay type: cell-based
Outline: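 U266 and ARH-77 cells were treated with test compound or DMSO for 24 h. Primary CD138+ patient cells were isolated by positive magnetic selection (n=3 patients). Cells were lysed in cold RIPA buffer with protease inhibitors, run on SDS-PAGE and transferred to PVDF. Blots were probed for p-STAT3 (Tyr705) and total STAT3 and developed by chemiluminescence, with GAPDH as loading control.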

PKC-a = PKC-a (Homo sapiens, UniProt P17252); conditions: read-out: IC50 kinase activity, PKC-a; 10 concentrations, 100 μM highest
FAK = FAK (Homo sapiens, UniProt Q05397); conditions: read-out: IC50 kinase activity, FAK; 10 concentrations, 100 μM highest
Lyn = Lyn (Homo sapiens, UniProt P07948); conditions: read-out: IC50 kinase activity, Lyn; 10 concentrations, 100 μM highest
STAT1 = STAT1 (Homo sapiens, UniProt P42224); test: Western blot, cytokine-induced STAT1 phosphorylation; assay type: cell-based; conditions: MM.1S, IFN-α stimulated, 2 hours pre-treatment
Outline: as §1

JNK1 = JNK1 (Homo sapiens, UniProt P45983); conditions: read-out: IC50 kinase activity, JNK1; 10 concentrations, 100 μM highest
[7] = system: normal human marrow [CD138(−)] cells; conditions: 10μM, 24h, MTS
JAK3 = JAK3 (Homo sapiens, UniProt P52333); conditions: read-out: IC50 kinase activity, JAK3; 10 concentrations, 100 μM highest
JNK2 = JNK2 (Homo sapiens, UniProt P45984); conditions: read-out: IC50 kinase activity, JNK2; 10 concentrations, 100 μM highest
FGFR2 = FGFR2 (Homo sapiens, UniProt P21802); conditions: read-out: IC50 kinase activity, FGFR2; 10 concentrations, 100 μM highest
PAK1 = PAK1 (Homo sapiens, UniProt Q13153); conditions: read-out: IC50 kinase activity, PAK1; 10 concentrations, 100 μM highest
STAT4 = STAT4 (Homo sapiens, UniProt Q14765); test: Western blot, IL-4 induced STAT4 phosphorylation; assay type: cell-based; conditions: IM-9 human MM cells
Outline: as §3

[8] = system: normal human peripheral blood lymphocytes
Fyn = Fyn (Homo sapiens, UniProt P06241); conditions: read-out: IC50 kinase activity, Fyn; 10 concentrations, 100 μM highest
[9] = system: STAT3 downstream target genes; test: RT-PCR of STAT3 downstream target genes; assay type: cell-based, human; conditions: U266 and ARH-77, 24-h
ZAP-70 = ZAP-70 (Homo sapiens, UniProt P43403); conditions: read-out: IC50 kinase activity, ZAP-70; 10 concentrations, 100 μM highest
ERK(1/2) = test: Western blot, ERK; assay type: cell-based, human
Outline: (§4)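 MM cells were treated with test compound (2.5, 5 or 10μM) or DMSO for 24 h, then lysed in cold RIPA buffer with protease inhibitors. Lysates were run on SDS-PAGE, transferred to PVDF and probed with antibodies to p-ERK1/2 (Thr202/Tyr204), p-Src (Tyr416), p-mTOR (Ser2448), or cleaved caspase-3 and cleaved PARP. Detection was by enhanced chemiluminescence, with GAPDH as loading control.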

ARH-77 MM cells [10] = test: MTT cell viability assay; assay type: cell-based, human; conditions: read-out: IC50 cell viability, ARH-77, 72 hours
CDK1/CyclinB = CDK1/CyclinB (Homo sapiens, UniProt P06493); conditions: read-out: IC50 kinase activity, CDK1/CyclinB; 10 concentrations, 100 μM highest
Src = test: Western blot, Src phosphorylation; assay type: cell-based, human; conditions: U266 and ARH-77 MM cells
Outline: as §4

STAT3 [11] = biological target: T1, STAT3; test: STAT3 nuclear localization, immunofluorescence staining; assay type: cell-based; conditions: U266 cells
mTOR = test: Western blot, mTOR phosphorylation; assay type: cell-based, human; conditions: U266 and ARH-77 MM cells
Outline: as §4

U266 MM cells [12] = test: MTT cell viability assay; assay type: cell-based, human; conditions: read-out: IC50 cell viability, U266, 72 hours
LcK = LcK (Homo sapiens, UniProt P06239); conditions: read-out: IC50 kinase activity, LcK; 10 concentrations, 100 μM highest
MM1.S MM cells = test: MTT viability of MM1.S cells; assay type: cell-based, human
Fgr = Fgr (Homo sapiens, UniProt P09769); conditions: read-out: IC50 kinase activity, Fgr; 10 concentrations, 100 μM highest
IKKb = IKKb (Homo sapiens, UniProt O14920); conditions: read-out: IC50 kinase activity, IKKb; 10 concentrations, 100 μM highest
STAT3 [13] = biological target: T1, STAT3; test: STAT3 DNA binding activity in nuclear extracts; assay type: cell-based; conditions: 24 hours, U266 and ARH-77 MM cells
RPMI-8226 = test: Western blot, cleaved caspase-3 and PARP; assay type: cell-based, human; conditions: IL-6 independent RPMI-8226, P-STAT3 too low to be detected
Outline: as §4

T1 sequence (P40763 whole entry): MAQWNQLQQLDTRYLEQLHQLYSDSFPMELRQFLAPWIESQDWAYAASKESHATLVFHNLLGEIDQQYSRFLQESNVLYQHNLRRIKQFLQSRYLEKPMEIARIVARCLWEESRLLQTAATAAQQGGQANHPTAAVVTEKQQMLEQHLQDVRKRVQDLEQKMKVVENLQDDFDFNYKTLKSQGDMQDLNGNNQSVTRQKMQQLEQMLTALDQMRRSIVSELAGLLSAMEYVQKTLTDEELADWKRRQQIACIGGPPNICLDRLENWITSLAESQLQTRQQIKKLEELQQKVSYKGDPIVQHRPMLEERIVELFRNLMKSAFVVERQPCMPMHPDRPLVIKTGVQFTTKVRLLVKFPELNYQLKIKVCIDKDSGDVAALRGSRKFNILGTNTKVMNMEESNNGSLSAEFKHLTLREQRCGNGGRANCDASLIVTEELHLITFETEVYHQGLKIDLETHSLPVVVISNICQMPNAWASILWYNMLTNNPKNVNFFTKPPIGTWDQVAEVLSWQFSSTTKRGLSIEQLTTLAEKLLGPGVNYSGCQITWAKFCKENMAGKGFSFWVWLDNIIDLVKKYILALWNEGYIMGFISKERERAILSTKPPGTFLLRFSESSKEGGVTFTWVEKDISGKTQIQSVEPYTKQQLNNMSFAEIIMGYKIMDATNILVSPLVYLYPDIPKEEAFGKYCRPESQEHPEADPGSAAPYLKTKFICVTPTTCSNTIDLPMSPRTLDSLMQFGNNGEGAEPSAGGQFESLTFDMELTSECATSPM
Sequence of JAK3 (P52333 whole entry): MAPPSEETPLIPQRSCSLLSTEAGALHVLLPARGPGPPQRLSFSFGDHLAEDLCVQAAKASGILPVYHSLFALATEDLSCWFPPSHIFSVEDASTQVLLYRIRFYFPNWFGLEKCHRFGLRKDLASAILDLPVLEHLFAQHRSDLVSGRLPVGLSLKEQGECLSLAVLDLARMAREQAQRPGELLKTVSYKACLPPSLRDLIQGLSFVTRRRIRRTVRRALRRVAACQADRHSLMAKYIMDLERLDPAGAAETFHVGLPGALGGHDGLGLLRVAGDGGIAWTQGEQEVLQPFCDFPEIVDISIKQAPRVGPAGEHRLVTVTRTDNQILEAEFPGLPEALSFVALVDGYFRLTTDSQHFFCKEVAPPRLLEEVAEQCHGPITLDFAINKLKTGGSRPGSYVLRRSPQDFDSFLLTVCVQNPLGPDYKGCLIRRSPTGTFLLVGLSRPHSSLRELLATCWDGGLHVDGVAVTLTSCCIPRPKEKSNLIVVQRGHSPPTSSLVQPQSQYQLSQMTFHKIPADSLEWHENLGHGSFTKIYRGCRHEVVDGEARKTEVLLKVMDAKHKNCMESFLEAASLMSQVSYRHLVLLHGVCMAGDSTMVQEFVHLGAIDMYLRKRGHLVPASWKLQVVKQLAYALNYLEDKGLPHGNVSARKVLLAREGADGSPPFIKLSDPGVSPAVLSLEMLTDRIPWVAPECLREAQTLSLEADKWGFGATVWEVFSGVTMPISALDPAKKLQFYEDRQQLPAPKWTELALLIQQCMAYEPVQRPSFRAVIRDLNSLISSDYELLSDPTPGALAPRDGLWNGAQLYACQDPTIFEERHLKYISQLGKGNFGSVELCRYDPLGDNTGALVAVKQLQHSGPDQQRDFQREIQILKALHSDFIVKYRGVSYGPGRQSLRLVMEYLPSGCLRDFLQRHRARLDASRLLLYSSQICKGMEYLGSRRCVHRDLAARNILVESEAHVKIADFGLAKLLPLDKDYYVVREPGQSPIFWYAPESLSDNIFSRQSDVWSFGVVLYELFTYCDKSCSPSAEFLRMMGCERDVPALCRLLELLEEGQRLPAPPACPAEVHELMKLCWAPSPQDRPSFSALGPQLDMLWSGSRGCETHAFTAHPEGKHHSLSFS
Sequence of IKKb (O14920 whole entry): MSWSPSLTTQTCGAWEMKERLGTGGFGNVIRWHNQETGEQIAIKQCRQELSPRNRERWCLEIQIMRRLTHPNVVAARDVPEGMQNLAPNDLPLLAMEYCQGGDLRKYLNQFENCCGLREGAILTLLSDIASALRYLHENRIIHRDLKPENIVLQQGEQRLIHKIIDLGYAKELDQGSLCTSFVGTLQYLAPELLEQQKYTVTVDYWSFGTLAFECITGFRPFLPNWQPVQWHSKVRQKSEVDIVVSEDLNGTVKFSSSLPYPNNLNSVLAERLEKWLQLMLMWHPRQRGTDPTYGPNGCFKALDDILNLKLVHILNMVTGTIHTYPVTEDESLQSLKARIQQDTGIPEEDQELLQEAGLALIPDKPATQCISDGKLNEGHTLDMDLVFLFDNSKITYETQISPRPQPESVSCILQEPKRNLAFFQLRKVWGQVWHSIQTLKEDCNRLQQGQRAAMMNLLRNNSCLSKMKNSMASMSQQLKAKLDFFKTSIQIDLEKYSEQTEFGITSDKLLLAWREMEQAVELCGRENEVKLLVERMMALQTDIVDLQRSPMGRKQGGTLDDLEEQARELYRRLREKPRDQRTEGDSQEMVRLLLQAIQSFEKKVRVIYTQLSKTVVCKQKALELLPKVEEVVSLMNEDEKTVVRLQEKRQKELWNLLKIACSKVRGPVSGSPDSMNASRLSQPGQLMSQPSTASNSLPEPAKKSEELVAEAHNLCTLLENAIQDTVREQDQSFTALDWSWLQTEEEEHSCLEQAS
Sequence of PKC-d (Q05655 whole entry): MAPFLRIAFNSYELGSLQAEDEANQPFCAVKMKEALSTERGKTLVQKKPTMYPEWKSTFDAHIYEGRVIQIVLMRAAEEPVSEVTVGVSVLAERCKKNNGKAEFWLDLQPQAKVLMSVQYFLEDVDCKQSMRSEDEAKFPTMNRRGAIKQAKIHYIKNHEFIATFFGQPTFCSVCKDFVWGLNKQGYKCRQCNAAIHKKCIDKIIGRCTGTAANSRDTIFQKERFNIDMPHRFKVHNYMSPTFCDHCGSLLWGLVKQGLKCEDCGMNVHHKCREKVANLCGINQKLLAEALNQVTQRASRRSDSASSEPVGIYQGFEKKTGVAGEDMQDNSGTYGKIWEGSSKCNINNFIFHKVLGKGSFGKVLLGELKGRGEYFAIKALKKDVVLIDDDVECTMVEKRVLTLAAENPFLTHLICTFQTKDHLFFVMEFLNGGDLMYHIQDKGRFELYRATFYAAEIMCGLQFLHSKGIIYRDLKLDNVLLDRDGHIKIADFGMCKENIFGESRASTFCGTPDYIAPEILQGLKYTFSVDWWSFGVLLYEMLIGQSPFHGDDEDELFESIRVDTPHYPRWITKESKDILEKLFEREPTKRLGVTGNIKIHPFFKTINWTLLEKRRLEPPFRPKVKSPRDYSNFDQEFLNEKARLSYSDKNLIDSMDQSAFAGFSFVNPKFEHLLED
Sequence of AKT2 (P31751 whole entry): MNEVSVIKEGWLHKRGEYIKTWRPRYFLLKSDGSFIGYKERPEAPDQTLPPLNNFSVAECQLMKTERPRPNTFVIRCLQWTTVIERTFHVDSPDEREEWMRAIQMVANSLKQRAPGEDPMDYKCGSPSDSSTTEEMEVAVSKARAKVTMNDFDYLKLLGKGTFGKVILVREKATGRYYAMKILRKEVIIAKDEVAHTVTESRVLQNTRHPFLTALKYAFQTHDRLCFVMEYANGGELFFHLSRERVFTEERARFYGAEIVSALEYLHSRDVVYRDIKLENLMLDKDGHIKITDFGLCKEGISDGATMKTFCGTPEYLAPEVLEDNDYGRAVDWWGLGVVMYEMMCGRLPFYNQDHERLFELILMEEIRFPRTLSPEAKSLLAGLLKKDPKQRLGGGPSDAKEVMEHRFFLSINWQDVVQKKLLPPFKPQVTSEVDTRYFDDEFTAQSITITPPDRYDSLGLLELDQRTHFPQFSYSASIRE
Sequence of Fgr (P09769 whole entry): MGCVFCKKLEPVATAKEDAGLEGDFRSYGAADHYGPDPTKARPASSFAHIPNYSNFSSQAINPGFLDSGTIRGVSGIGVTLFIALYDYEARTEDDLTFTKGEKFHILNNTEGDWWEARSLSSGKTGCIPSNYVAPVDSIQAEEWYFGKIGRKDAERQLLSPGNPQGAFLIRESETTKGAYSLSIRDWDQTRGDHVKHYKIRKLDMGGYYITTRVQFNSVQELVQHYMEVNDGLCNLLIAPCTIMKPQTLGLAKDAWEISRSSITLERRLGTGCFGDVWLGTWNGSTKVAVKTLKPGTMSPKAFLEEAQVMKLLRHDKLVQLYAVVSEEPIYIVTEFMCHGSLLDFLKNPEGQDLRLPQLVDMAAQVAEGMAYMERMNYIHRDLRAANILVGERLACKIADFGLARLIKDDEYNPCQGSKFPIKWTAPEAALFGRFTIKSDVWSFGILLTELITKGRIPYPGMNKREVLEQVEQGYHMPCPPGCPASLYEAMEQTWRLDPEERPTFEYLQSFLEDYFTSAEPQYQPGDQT

In the case of NS(=O)(=O)c1cccc2c1C(=O)c1cccc(O)c1C2=O [LLL12], the STAT2 phosphorylation (STAT2) was “but not STAT1 or STAT2”, the “bodyweights of treated mice” value [1] was “not reduced” and the pIC50 (PDGFR-a) was less than 4.00. For the same compound, the pIC50 (PKC-d) was less than 4.00, the “Apoptosis (Annexin V/PI)” value (ARH-77 MM cells [2]; ARH-77, 2.5μM) was 70.8% and the “Apoptosis (Annexin V/PI)” value (ARH-77 MM cells [2]; ARH-77, 5μM) was 73.5%. The “IL-6 and IFN-α induced STAT3 phosphorylation” value (STAT3 [3]) was “prevented phosphorylation of STAT3”, the “Apoptosis (Annexin V/PI)” value (U266 MM cells [4]; U266, 2.5μM) was 38.2% and the “Apoptosis (Annexin V/PI)” value (U266 MM cells [4]; U266, 5μM) was 53.3%. For the same compound, the “Combinational Index (CI)” value (U266 cells) was “less than 1”, the “STAT6 phosphorylation by IL-4” value (STAT6) was “did not prevent phosphorylation” and the pIC50 (AKT2) was 4.04. It also gave a pIC50 ([5]; read-out: IC50, kinases which contain an SH2 domain, BMX, BRK, CSK, Fgr, Fyn, JAK3, LcK, Lyn, ZAP-70, 57.19 μM to > 100 μM) of no more than 4.24, a pIC50 ([5]; read-out: IC50, other protein kinases, AKT2, CDK1/cyclin B, FAK, FGFR2, IKKβ, JNK1, JNK2, PAK1, PAK2, PDGFR-α, PKC-α, PKC-δ, 91.76 μM to > 100 μM) of no more than 4.04 and a pIC50 (CSK) of 4.13. The pIC50 (PAK2) was less than 4.00, the pIC50 (BRK) was less than 4.00 and the “STAT3 phosphorylation in tumors” value (ARH-77 MM tumor cells; Western blot) was “inhibited STAT3 phosphorylation”. For the same compound, the tumor volume (ARH-77 MM tumor cells; p < 0.05) was “significantly suppressed”, the tumor weight (ARH-77 MM tumor cells; p < 0.05) was “significantly suppressed” and the pIC50 (BMX) was less than 4.00. For the same compound, the “STAT3 phosphorylation at Tyr 705” value (STAT3 [6]; U266 and ARH-77, 2.5μM or 5μM, 24 hours) was “inhibited STAT3 phosphorylation”, the STAT3 phosphorylation (STAT3 [6]; primary human MM cells from three patients) was “inhibited STAT3 phosphorylation” and the pIC50 (PKC-a) was less than 4.00. The pIC50 (FAK) was less than 4.00, the pIC50 (Lyn) was less than 4.00 and the STAT1 phosphorylation (STAT1) was “but not STAT1 or STAT2”. For the same compound, the pIC50 (JNK1) was less than 4.00, the “effect on normal cells” value [7] was “little effects” and the pIC50 (JAK3) was 4.05. For the same compound, the pIC50 (JNK2) was less than 4.00, the pIC50 (FGFR2) was less than 4.00 and the pIC50 (PAK1) was less than 4.00. The “STAT4 phosphorylation by IL-4” value (STAT4) was “did not prevent phosphorylation”, the “effect on normal cells” value [8] was “little effects” and the pIC50 (Fyn) was less than 4.00. For the same compound, the “transcription of cyclin D1, survivin, Bcl-2, Bcl-XL, DNMT1” value [9] was “inhibition of the transcription of all five”, the pIC50 (ZAP-70) was less than 4.00 and the “phosphorylation of ERK(1/2)” value (ERK(1/2); ARH-77 MM cells, 5μM) was “slightly reduced”. The “phosphorylation of ERK(1/2)” value (ERK(1/2); U266 MM cells) was “even increased”, the pIC50 (ARH-77 MM cells [10]) was 5.71 and the pIC50 (CDK1/CyclinB) was less than 4.00. The “phosphorylation of Src” value (Src) was “not reduced significantly”, the STAT3 nuclear localization (STAT3 [11]) was “most STAT3 was retained in cytoplasm and absent in nuclei” and the “phosphorylation of mTOR” value (mTOR) was “not reduced significantly”. For the same compound, the pIC50 (U266 MM cells [12]) was 6.31, the pIC50 (LcK) was less than 4.00 and the “IL-6 increased cell proliferation/viability” value (MM1.S MM cells; IL-6 for 48 hours, MTT) was “blocked”. The pIC50 (Fgr) was 4.24, the pIC50 (IKKb) was less than 4.00 and the “reduction of STAT3 DNA binding activity” value (STAT3 [13]; 2.5μM) was 30–33%. For the same compound, the “reduction of STAT3 DNA binding activity” value (STAT3 [13]; 5μM) was 58–69% and the “cleaved caspase-3 and cleaved PARP” value (RPMI-8226) was “did not induce”.

With O=[N+]([O-])c1ccc2c(c1)S(=O)(=O)C=C2 [Stattic, reference compound] the “IL-6 and IFN-α induced STAT3 phosphorylation” value (STAT3 [3]) was “much less potent than LLL12”.

With Nc1cccc2c1CN(C1CCC(=O)NC1=O)C2=O (stereo not shown) [lenalidomide, Lenalidomide, reference compound] the cell viability (MM1.S MM cells; lenalidomide alone) was “dose-dependent reduction of cell viability”.
